Results as given in ChEMBL document CHEMBL5705905, “Pharmacological targeting of kinases MST1 and MST2 augments tissue repair and regeneration” (Sci Transl Med, 2016).
The source made the active and inactive calls. The rule behind the calls is not given here.

Columns and labels:
[1] = target: Cytoplasmic tyrosine-protein kinase BMX (Homo sapiens) (UniProt P51813); assay: Inhibition of BMX (unknown origin) assessed as remaining activity at 1 uM by Kinome scan method relative to control
Outline: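 Active-site-dependent competition-binding (KINOMEscan) panel of 468 kinases, test compound at 1 μM (from a 10 mM DMSO stock). Read-out is ctrl% = (test signal − positive control signal)/(negative control signal − positive control signal) × 100. DMSO is the negative control (100%) and a control compound is the positive control (0%). Lower ctrl% means tighter binding.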

[2] = target: Receptor-interacting serine/threonine-protein kinase 4 (Homo sapiens, UniProt P57078); assay: Binding affinity to RIPK4 (unknown origin) assessed as dissociation constant
[3] = system: Tyrosine-protein kinase ABL1 (Homo sapiens), P00519 [Y253F]; assay: Inhibition of phosphorylated ABL1 Y253F mutant (unknown origin) assessed as remaining activity at 1 uM by Kinome scan method relative to control
[4] = target: Protein-tyrosine kinase 2-beta (Homo sapiens) (UniProt Q14289); assay: Inhibition of PYK2 (unknown origin) assessed as remaining activity at 1 uM by Kinome scan method relative to control
[5] = target: Proto-oncogene tyrosine-protein kinase Src (Homo sapiens) (UniProt P12931); assay: Inhibition of SRC (unknown origin) assessed as remaining activity at 1 uM by Kinome scan method relative to control
[6] = target: Casein kinase I isoform gamma-1 (Homo sapiens) (UniProt Q9HCP0); assay: Inhibition of CSNK1G1 (unknown origin) assessed as remaining activity at 1 uM by Kinome scan method relative to control
Outline: (§1)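 Active-site-dependent competition-binding profiling (KINOMEscan) at 1 μM against a 468-kinase panel; compound supplied from a 10 mM DMSO stock. Read-out is ctrl% = (test signal − positive control signal)/(negative control signal − positive control signal) × 100. DMSO is the negative control (100%) and a control compound the positive control (0%). Lower ctrl% means tighter binding.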

[7] = target: Casein kinase I isoform epsilon (Homo sapiens) (UniProt P49674); assay: Inhibition of CSNK1E (unknown origin) assessed as remaining activity at 1 uM by Kinome scan method relative to control; outline: as §1
[8] = target: T1, Serine/threonine-protein kinase 3 (Homo sapiens, UniProt Q13188); assay: Inhibition of recombinant His-tagged full-length MST2 (unknown origin) expressing in Escherichia coli assessed as MOB1a phosphorylation level incubated for 30 min in the presence of 300 uM ATP by immunoblot analysis
T1 sequence (Q13188 whole entry): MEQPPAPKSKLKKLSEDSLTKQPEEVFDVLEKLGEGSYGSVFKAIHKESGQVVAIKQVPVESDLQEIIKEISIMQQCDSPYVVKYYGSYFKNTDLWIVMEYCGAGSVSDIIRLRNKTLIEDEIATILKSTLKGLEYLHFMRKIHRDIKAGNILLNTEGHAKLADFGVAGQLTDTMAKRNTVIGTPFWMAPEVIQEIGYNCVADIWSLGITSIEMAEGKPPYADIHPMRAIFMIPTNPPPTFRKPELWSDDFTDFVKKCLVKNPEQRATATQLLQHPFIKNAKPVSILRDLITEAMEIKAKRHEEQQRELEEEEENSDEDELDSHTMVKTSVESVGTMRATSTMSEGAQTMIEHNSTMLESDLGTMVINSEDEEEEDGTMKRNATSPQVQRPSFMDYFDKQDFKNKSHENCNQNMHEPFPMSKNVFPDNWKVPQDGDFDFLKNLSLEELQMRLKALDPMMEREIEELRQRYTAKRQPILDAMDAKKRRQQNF

[9] = target: Serine/threonine-protein kinase WNK1 (Homo sapiens) (UniProt Q9H4A3); assay: Inhibition of WNK1 (unknown origin) assessed as remaining activity at 1 uM by Kinome scan method relative to control
[10] = target: Phosphatidylinositol 4,5-bisphosphate 3-kinase catalytic subunit gamma isoform (Homo sapiens, UniProt P48736); assay: Inhibition of PIK3CG (unknown origin) in presence of ATP by enzymatic assay
HepG2 = assay: Inhibition of Flag-tagged MST1 Y101F/D109A mutant (unknown origin) in human HepG2 cells assessed as MOB1 phosphorylation level at 0.3 to 10 uM by immunoblot analysis; type: cell-based; details: dose 0.3-10 µM
Homo sapiens = species: Homo sapiens; assay: Inhibition of recombinant His-tagged full-length MST1 Y101F mutant (unknown origin) expressing in Escherichia coli assessed as GST-tagged MOB1 phosphorylation level at 0.01 to 1 uM incubated for 15 min by immunoblot analysis; details: dose 0.01-1 µM
[11] = target: Cyclin-dependent kinase-like 1 (Homo sapiens) (UniProt Q00532); assay: Inhibition of CDKL1 (unknown origin) assessed as remaining activity at 1 uM by Kinome scan method relative to control; outline: as §1
Mus musculus = assay: Anti-colitis activity against DSS-induced mouse assessed as high BrdU incorporation at 1 mg/kg, ip administrated daily for 8 days by IHC staining; type: functional, organism-based; details: Colon, time 8.0 day
Outline: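 Wild-type mice received oral DSS for 7 days with vehicle or 1 mg/kg daily. Colon sections were stained by IHC for YAP, BrdU and Ki67, and positive cells were quantified per animal. Means ± SD, n = 10, Student's t test.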

[12] = target: Ephrin type-A receptor 1 (Homo sapiens) (UniProt P21709); assay: Inhibition of EPHA1 (unknown origin) assessed as remaining activity at 1 uM by Kinome scan method relative to control
[13] = target: T2, Serine/threonine-protein kinase 4 (Homo sapiens, UniProt Q13043); assay: Inhibition of Flag-tagged full-length MST1 (unknown origin) transfected in HEK293T cells assessed as MOB1a phosphorylation level incubated for 3 hrs by immunoblot analysis
T2 sequence (Q13043 whole entry): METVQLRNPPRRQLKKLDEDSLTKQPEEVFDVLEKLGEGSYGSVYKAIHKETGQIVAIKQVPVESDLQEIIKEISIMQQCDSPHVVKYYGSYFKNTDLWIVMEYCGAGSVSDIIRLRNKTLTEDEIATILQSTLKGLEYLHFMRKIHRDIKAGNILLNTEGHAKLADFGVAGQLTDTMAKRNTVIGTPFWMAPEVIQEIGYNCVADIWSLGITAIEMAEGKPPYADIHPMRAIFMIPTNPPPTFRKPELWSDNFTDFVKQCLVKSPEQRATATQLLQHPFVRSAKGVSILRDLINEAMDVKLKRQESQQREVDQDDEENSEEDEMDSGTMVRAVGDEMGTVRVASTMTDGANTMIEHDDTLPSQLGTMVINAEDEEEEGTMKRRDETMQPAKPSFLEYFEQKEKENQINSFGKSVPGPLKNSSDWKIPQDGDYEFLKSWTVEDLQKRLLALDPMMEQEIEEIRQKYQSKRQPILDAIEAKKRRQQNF

[14] = target: Macrophage colony-stimulating factor 1 receptor (Homo sapiens) (UniProt P07333); assay: Inhibition of CSF1R (unknown origin) assessed as remaining activity at 1 uM by Kinome scan method relative to control; outline: as §1
[15] = system: Mast/stem cell growth factor receptor Kit (Homo sapiens), P10721 [D816V]; assay: Inhibition of KIT D816V mutant (unknown origin) assessed as remaining activity at 1 uM by Kinome scan method relative to control

Proto-oncogene tyrosine-protein kinase Src (Homo sapiens), sequence (P12931 2-536 limits assumed): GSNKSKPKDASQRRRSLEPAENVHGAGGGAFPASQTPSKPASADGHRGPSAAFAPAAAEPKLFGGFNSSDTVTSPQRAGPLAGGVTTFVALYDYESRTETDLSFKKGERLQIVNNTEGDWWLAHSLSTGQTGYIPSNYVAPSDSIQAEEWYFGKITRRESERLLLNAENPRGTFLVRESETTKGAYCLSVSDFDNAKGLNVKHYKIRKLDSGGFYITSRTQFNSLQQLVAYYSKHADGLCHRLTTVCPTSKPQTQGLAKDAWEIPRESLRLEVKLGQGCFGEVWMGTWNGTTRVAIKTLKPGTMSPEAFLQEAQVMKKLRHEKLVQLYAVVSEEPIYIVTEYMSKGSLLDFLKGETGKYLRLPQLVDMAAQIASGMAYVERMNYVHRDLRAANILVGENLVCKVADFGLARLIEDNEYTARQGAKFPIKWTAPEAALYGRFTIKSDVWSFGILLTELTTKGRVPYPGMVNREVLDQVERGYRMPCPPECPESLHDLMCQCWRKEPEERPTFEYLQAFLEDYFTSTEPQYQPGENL
Cytoplasmic tyrosine-protein kinase BMX (Homo sapiens), sequence (P51813 whole entry): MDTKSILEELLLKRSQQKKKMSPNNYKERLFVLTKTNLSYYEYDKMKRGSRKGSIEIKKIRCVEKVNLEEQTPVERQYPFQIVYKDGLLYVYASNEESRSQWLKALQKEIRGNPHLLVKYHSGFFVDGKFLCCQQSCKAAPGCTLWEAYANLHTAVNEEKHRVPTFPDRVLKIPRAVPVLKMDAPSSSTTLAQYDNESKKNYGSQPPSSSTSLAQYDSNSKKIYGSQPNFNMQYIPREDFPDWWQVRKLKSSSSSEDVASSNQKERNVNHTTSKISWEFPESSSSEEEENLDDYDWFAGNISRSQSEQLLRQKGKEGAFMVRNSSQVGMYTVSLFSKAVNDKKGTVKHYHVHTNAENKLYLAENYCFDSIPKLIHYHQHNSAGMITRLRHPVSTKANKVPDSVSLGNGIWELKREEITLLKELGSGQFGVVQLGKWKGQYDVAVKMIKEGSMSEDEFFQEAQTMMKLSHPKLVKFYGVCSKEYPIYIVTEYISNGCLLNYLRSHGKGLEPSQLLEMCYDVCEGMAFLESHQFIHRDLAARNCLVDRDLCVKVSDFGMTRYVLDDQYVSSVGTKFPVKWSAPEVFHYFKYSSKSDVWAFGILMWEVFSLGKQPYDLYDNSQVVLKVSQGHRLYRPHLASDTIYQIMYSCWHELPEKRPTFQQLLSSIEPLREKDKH
Protein-tyrosine kinase 2-beta (Homo sapiens), sequence (Q14289 whole entry, looked up): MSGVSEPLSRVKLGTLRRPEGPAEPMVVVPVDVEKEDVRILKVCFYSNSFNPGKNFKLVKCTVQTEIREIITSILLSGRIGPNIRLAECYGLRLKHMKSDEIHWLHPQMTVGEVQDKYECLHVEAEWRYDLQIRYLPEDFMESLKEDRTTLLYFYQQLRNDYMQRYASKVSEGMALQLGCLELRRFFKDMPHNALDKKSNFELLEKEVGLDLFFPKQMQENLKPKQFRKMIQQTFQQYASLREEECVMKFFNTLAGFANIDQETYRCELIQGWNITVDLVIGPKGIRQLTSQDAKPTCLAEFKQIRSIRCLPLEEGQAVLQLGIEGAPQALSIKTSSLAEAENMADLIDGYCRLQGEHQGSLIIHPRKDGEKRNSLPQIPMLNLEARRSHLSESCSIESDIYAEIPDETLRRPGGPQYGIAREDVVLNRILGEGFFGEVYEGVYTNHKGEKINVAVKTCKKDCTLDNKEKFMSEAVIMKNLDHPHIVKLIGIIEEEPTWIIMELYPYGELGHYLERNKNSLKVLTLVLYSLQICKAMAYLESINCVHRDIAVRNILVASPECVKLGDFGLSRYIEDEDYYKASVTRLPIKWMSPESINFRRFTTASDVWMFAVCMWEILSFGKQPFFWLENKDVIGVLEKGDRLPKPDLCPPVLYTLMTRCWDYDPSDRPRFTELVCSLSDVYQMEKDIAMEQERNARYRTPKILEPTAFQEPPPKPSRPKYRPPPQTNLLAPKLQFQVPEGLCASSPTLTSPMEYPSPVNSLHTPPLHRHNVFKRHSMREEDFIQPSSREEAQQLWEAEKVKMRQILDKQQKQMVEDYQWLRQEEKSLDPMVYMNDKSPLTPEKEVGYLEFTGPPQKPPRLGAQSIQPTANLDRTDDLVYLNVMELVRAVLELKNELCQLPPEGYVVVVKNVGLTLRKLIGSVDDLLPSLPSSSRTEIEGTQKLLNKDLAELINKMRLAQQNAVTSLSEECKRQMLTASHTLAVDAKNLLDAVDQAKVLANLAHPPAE
Macrophage colony-stimulating factor 1 receptor (Homo sapiens), sequence (P07333 whole entry): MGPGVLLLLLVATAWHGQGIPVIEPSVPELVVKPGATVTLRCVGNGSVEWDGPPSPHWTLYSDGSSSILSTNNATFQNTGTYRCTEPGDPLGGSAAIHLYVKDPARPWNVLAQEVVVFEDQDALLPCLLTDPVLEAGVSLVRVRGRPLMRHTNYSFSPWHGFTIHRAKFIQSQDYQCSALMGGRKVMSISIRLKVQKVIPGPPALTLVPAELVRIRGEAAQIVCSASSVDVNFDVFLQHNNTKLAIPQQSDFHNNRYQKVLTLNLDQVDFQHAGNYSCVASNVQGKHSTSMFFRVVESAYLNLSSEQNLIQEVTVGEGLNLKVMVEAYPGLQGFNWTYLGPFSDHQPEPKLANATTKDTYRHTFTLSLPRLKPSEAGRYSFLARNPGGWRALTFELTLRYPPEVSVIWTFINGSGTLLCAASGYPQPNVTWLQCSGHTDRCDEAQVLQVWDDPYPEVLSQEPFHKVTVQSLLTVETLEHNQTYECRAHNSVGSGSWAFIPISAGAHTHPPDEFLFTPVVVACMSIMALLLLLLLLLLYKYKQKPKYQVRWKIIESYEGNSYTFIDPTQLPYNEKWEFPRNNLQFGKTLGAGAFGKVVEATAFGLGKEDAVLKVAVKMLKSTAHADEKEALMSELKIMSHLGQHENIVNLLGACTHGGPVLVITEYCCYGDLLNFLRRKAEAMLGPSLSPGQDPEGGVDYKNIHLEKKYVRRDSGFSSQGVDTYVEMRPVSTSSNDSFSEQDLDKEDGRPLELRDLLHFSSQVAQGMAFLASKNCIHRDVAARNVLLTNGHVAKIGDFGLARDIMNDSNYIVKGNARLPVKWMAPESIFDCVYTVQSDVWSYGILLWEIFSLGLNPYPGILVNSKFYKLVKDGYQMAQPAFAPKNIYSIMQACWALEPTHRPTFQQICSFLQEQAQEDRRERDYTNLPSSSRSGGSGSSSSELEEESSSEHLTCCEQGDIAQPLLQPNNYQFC
Casein kinase I isoform gamma-1 (Homo sapiens), sequence (Q9HCP0 whole entry, looked up, canonical isoform): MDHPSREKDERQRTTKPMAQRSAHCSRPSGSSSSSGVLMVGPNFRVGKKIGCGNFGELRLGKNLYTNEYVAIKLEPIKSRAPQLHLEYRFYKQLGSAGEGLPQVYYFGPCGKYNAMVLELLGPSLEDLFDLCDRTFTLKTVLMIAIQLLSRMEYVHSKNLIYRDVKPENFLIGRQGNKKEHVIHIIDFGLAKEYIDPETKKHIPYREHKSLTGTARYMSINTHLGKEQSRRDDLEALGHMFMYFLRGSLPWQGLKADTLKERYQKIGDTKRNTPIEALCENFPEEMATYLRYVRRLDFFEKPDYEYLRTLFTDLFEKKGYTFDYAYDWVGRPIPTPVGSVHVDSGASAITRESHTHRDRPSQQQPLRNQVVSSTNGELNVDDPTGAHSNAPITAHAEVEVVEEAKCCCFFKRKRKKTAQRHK
Phosphatidylinositol 4,5-bisphosphate 3-kinase catalytic subunit gamma isoform, sequence (P48736 whole entry, canonical isoform): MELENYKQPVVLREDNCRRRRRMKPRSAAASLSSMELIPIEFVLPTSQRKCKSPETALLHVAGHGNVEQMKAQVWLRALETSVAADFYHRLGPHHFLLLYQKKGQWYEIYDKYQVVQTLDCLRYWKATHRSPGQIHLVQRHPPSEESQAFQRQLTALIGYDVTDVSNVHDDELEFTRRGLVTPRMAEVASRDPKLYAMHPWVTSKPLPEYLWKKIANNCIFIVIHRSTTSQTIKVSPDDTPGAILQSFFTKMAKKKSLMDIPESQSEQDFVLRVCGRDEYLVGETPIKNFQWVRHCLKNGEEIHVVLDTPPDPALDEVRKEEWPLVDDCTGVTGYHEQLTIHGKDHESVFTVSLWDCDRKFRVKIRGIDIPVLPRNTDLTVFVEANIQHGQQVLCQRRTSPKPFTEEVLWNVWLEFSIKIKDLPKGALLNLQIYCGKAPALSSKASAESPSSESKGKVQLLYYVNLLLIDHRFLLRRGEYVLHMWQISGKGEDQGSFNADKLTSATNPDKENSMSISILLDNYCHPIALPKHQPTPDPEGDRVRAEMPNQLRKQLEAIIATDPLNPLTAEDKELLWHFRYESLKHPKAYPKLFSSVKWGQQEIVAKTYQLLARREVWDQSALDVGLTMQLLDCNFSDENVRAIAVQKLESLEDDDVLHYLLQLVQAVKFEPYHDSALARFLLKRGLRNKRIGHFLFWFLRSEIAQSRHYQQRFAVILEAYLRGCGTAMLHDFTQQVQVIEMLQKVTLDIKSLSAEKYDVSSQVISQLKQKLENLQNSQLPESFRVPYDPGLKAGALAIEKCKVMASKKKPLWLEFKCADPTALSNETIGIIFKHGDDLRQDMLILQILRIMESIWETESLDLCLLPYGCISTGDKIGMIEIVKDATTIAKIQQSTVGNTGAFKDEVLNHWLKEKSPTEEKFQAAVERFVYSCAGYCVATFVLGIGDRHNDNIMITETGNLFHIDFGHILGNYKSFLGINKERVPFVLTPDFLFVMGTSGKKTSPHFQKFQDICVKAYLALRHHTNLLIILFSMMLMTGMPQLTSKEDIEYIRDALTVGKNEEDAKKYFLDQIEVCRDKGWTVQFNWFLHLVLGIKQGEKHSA
Cyclin-dependent kinase-like 1 (Homo sapiens), sequence (Q00532 whole entry): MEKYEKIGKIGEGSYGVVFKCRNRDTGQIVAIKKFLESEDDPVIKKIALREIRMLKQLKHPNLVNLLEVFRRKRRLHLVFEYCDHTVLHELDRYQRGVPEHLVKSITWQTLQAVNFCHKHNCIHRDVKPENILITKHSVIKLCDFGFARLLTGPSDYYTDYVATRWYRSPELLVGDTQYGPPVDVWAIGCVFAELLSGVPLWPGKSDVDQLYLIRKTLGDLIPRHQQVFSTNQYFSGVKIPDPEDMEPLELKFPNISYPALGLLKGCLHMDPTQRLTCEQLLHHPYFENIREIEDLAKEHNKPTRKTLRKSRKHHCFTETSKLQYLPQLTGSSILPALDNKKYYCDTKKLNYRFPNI

Compound CN1C(=O)c2sccc2N(C)c2nc(Nc3ccc(S(N)(=O)=O)cc3)ncc21 has an Activity [1] of 90%, a Kd [2] of 140 nM and an Activity [3] of 15%. The Activity [4] was 98%, the Activity [5] was 100% and the Activity [6] was 79%. The Activity [7] was 92%, the IC50 [8] was 1500 nM and the Activity [9] was 97%. For the same compound, the IC50 [10] was 38.4 nM, the inhibition (HepG2) was “Active” and the inhibition (Homo sapiens) was “Active”. The Activity [11] was 100%, the Activity (Mus musculus) was “Active” and the Activity [12] was 92%. The IC50 [13] was 71.1 nM, the Activity [14] was 86% and the Activity [15] was 94%.
